Data reported in ChEMBL document CHEMBL1800018, “Discovery of a series of imidazo[4,5-b]pyridines with dual activity at angiotensin II type 1 receptor and peroxisome proliferator-activated receptor-γ” (J Med Chem, 2011).
The source made the active and inactive calls. The calls are words filed in the database; no cut-off is given here.

Columns and labels:
Rattus norvegicus [1] = assay: Antidiabetic activity in ZDF rat assessed as blood glucose level at 1 mg/kg, po QD for 40 days (reference value: 771+/-60 mg/dL); type: functional
Rattus norvegicus [2] = assay: Antidiabetic activity in ZDF rat assessed as blood glucose level at 10 mg/kg, po QD for 40 days (reference value: 771+/-60 mg/dL); type: functional
Rattus norvegicus [3] = assay: Antidiabetic activity in ZDF rat assessed as blood glucose level at 30 mg/kg, po QD for 40 days (reference value: 771+/-60 mg/dL); type: functional
Rattus norvegicus [4] = assay: Antidiabetic activity in ZDF rat assessed as blood glucose level at 100 mg/kg, po QD for 40 days (reference value: 771+/-60 mg/dL); type: functional
Rattus norvegicus [5] = assay: Antidiabetic activity in ZDF rat assessed as body weight gain at 0.1 mg/kg, po QD for 40 days (reference value: 133+/-9 g); type: functional
Summary of the method: (§1)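 Male ZDF rats, starting at about 6 weeks old, were dosed orally once daily for 40 days in 1.5% CMC/0.2% Tween 20 suspension, n = 8/group. Body weight was followed over the study. Gain was calculated per animal from day 0 to day 40 and compared with vehicle and pioglitazone (3 mg/kg) groups. Data are mean ± SEM.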

Rattus norvegicus [6] = assay: Antidiabetic activity in ZDF rat assessed as body weight gain at 30 mg/kg, po QD for 40 days (reference value: 133+/-9 g); type: functional; summary of the method: as §1
Rattus norvegicus [7] = assay: Antidiabetic activity in ZDF rat assessed as adiponectin level at 3 mg/kg, po QD for 40 days (reference value: 11.9+/-1.5 ug/ml); type: functional
Rattus norvegicus [8] = assay: Antidiabetic activity in ZDF rat assessed as adiponectin level at 1 mg/kg, po QD for 40 days (reference value: 11.9+/-1.5 ug/ml); type: functional
Rattus norvegicus [9] = assay: Antidiabetic activity in ZDF rat assessed as adiponectin level at 30 mg/kg, po QD for 40 days (reference value: 11.9+/-1.5 ug/ml); type: functional
Rattus norvegicus [10] = assay: Antidiabetic activity in ZDF rat assessed as adiponectin level at 100 mg/kg, po QD for 40 days (reference value: 11.9+/-1.5 ug/ml); type: functional
Rattus norvegicus [11] = organism: Rattus norvegicus; assay: Steady state free plasma concentration in SHR rat; type: ADME, organism-based; conditions: in vivo, in the assay text read “ZDF rat” for “SHR rat”
[12] = biological target: T1, Type-1 angiotensin II receptor (Homo sapiens, UniProt P30556); assay: Displacement of [125I]Tyr4-Sar1,Ile8-Angiotensin II from human Angiotensin 1 receptor after 60 mins by scintillation counting
T1 sequence (P30556 whole entry): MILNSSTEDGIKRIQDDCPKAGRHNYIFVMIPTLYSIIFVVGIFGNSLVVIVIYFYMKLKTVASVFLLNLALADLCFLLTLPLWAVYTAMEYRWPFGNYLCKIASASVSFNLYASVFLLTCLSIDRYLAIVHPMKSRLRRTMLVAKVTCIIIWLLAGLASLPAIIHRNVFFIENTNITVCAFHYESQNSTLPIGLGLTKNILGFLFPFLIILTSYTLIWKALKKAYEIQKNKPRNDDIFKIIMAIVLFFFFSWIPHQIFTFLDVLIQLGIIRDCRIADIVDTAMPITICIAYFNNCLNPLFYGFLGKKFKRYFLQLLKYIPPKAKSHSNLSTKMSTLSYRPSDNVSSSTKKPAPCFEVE

[13] = biological target: T2, Peroxisome proliferator-activated receptor gamma (Homo sapiens, UniProt P37231); assay: Partial agonist activity at human PPARgamma-LBD/Gal4 DNA binding domain by transactivation assay
T2 sequence (P37231 whole entry): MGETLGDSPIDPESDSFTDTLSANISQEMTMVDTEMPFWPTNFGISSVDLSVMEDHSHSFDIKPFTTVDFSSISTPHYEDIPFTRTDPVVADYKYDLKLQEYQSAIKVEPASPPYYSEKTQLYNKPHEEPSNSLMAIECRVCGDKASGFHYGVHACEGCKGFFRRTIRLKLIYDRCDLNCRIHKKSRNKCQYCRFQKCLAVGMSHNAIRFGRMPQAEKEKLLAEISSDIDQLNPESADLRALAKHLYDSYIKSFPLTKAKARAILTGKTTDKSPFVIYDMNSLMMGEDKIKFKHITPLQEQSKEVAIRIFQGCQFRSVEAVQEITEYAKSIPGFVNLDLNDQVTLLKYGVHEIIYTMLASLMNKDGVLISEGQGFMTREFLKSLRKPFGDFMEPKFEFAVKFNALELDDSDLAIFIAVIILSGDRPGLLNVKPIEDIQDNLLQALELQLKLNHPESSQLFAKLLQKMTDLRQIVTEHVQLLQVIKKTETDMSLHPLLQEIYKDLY

[14] = biological target: T1, Type-1 angiotensin II receptor; assay: Binding affinity to human Angiotensin receptor 1
Summary of the method: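 Competition radioligand binding on human recombinant AT1 receptors, displacing [¹²⁵I]Tyr⁴-Sar¹,Ile⁸-angiotensin II.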

[15] = biological target: T3, Peroxisome proliferator-activated receptor alpha (Homo sapiens) (UniProt Q07869); assay: Transactivation of human PPARalpha
T3 sequence (whole entry): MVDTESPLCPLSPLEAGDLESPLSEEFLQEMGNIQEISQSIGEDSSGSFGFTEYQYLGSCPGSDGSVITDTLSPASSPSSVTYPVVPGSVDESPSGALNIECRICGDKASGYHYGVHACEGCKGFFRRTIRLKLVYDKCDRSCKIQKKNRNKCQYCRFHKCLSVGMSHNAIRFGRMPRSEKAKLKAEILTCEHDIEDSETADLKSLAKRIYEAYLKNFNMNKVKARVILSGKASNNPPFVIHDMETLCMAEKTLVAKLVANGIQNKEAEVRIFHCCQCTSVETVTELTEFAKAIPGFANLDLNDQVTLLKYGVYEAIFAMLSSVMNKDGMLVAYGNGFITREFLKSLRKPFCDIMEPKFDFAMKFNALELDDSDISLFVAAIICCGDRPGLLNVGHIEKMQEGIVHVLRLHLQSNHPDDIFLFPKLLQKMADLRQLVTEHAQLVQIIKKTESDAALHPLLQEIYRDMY

[16] = AUC in rat at 1 mg/kg, iv; type: ADME, organism-based; parameters: dose 1 mg/kg, route intravenous; conditions: plasma
[17] = Volume of distribution at steady state in rat at 1 mg/kg, iv; type: ADME, organism-based; parameters: dose 1 mg/kg, route intravenous; conditions: in vivo, read-out: Vdss
[18] = AUC in rat at 5 mg/kg, po; type: ADME, organism-based; parameters: dose 5 mg/kg, route oral; conditions: plasma
[19] = Oral bioavailability in rat at 5 mg/kg; type: ADME, organism-based; conditions: in vivo
[20] = Cmax in SHR rat at 10 mg/kg, po; type: ADME, organism-based; parameters: dose 10 mg/kg, route oral; conditions: in vivo
Summary of the method: (§2)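 SHR received a single oral dose of 1, 3 or 10 mg/kg. Systemic exposure was determined as plasma Cmax and AUC.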

[21] = AUC in SHR rat at 1 mg/kg, po; type: ADME, organism-based; parameters: dose 1 mg/kg, route oral; conditions: plasma; summary of the method: as §2
[22] = Cmax in ZDF rat at 10 mg/kg, po; type: ADME, organism-based; parameters: dose 10 mg/kg, route oral; conditions: in vivo
Summary of the method: (§3)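 Male ZDF rats; satellite animals outside the efficacy groups were given oral doses of 3, 10 or 100 mg/kg. Plasma Cmax and AUC were calculated from these animals.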

[23] = AUC in ZDF rat at 3 mg/kg, po; type: ADME, organism-based; parameters: dose 3 mg/kg, route oral; conditions: plasma; summary of the method: as §3
Rattus norvegicus [24] = assay: Antihypertensive activity in SHR rat assessed as induction of reflex tachycardia at 10 mg/kg, po single dose measured 4 to 8 hrs post dosing

CCc1nc2c(C)cc(CC(C)C)nc2n1[C@H]1CCc2cc(-c3ccccc3-c3nnn[nH]3)ccc21
Activity (Rattus norvegicus [1]): 612 mg/dL | Activity (Rattus norvegicus [2]): 159 mg/dL | Activity (Rattus norvegicus [3]): 140 mg/dL | Activity (Rattus norvegicus [4]): 116 mg/dL | Activity (Rattus norvegicus [5]): 128 g | Activity (Rattus norvegicus [6]): 202 g | Activity (Rattus norvegicus [7]): 11.4 µg/mL | Activity (Rattus norvegicus [8]): 10.2 µg/mL | Activity (Rattus norvegicus [9]): 24.3 µg/mL | Activity (Rattus norvegicus [10]): 27.5 µg/mL | Cp(f)ss (Rattus norvegicus [11]): 2.6 nM | IC50 [12]: 1.6 nM | EC50 [13]: 212 nM | Ki [14]: 0.69 nM | Activity [15]: inactive | AUC [16]: 1220 ng·h/mL | Vd [17]: 2.9 L/kg | AUC [18]: 4950 ng·h/mL | bioavailability [19]: 80% | Cmax [20]: 3070 ng/mL | AUC [21]: 320 ng·h/mL | Cmax [22]: 2730 ng/mL | AUC [23]: 4400 ng·h/mL | Activity (Rattus norvegicus [24]): Active
